Measured values pooled from the literature.
Compare with care: the assays were run in different laboratories.
Target: Alpha-1D adrenergic receptor (ADRA1D, Homo sapiens, UniProt P25100)
Tested at: 10 µM
Residues used in one study (P25100 1-572): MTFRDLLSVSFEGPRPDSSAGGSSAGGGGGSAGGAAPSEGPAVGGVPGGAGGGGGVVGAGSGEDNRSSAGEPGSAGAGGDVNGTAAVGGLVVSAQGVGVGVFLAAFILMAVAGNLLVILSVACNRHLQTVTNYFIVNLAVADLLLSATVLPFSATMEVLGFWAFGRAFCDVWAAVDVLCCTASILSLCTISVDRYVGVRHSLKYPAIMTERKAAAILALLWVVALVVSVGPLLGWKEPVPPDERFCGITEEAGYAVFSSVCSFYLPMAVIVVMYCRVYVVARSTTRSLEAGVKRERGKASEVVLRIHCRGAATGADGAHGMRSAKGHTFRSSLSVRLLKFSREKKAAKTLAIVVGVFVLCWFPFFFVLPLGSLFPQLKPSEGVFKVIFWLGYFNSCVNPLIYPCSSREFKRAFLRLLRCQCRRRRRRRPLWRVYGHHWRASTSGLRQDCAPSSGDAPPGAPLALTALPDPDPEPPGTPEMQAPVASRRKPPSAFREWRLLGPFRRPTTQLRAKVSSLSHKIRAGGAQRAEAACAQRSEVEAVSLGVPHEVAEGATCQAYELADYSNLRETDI

`CCCNc1nc2ccccc2n1Cc1ccc(Cl)cc1` has an inhibition of 10.2% (ligand displacement).
For `O=C(Nc1ccc(S(=O)(=O)N2CCC(Cl)CC2)cc1)c1ccc([N+](=O)[O-])o1`, the inhibition was 8% (ligand displacement; radioligand).
`CCN(CC)c1ccc(C2Nc3ccc(C(=O)c4ccccc4)cc3NC3=C2C(=O)CC(C)(C)C3)cc1` (centres unmarked) gave an inhibition of 8% (ligand displacement; radioligand).
With `CC(=O)C1=C(C)N(c2cccc(C(F)(F)F)c2)C(=O)N[C@H]1c1ccc(C#N)nc1` the inhibition was 7.7% (ligand displacement).
`CCN(Cc1ccccc1C(F)(F)F)C(=O)C1CCN(S(=O)(=O)c2ccc3[nH]ncc3c2)CC1` has an inhibition of 5% (ligand displacement; radioligand).
With `O=C(c1ccc(F)cc1)N(Cc1ccccc1)C1CCCCC1` the inhibition was 7% (cell-free assay).
The inhibition of `CC(C)(C)OC(=O)N1CCCC1CNC1CCC(c2cc(F)ccc2F)(S(=O)(=O)c2ccc(Cl)cc2)CC1` (centres unmarked) is reported as 22.5% (cell-free assay).
The inhibition of `N#Cc1cc(Cn2c(N3CCCC3)nc3ccccc32)ccc1F` is reported as -11.1% (ligand displacement).
